Results as given in ChEMBL document CHEMBL3580633, “Benzoxaborole antimalarial agents. Part 4. Discovery of potent 6-(2-(alkoxycarbonyl)pyrazinyl-5-oxy)-1,3-dihydro-1-hydroxy-2,1-benzoxaboroles” (J Med Chem, 2015).

Tests used:
Jurkat = experiment: Cytotoxicity against human Jurkat cells incubated for 72 hrs by MTT assay; assay type: cell-based
Plasmodium falciparum [1] = experiment: Antimalarial activity against chloroquine-sensitive Plasmodium falciparum 3D7 cultured in human erythrocytes incubated for 48 hrs by [3H]-hypoxanthine incorporation assay; assay type: functional, organism-based
Procedure, shortened: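 3D7 parasites in human erythrocytes, RPMI-1640 with 0.5% Albumax II, […], 37 °C, 5% O2/5% CO2. Asynchronous cultures (0.5% parasitemia, 2% hematocrit) given 3-fold serial dilutions for 24 h. [3H]hypoxanthine then added for a further 24 h, and incorporation counted by scintillation. Normalised to drug-free infected cells. IC50 from at least three independent experiments.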

Plasmodium falciparum [2] = experiment: Antimalarial activity against chloroquine-resistant Plasmodium falciparum W2 cultured in human erythrocytes assessed as inhibition of parasite growth incubated for 48 hrs by YOYO-1 staining based flow cytometry; assay type: functional, organism-based; settings: W2, 48 h
Plasmodium falciparum [3] = experiment: Antimalarial activity against chloroquine-resistant Plasmodium falciparum W2 cultured in human erythrocytes assessed as inhibition of parasite growth at 5 uM incubated for 48 hrs by YOYO-1 staining based flow cytometry; assay type: functional; settings: W2, 48 h
Procedure, shortened: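 W2 P. falciparum grown in human erythrocytes in RPMI-1640 with 10% human serum or 0.5% Albumax, under 3% O2/5% CO2/92% N2. Sorbitol-synchronised rings at 2% hematocrit, 1% parasitemia, exposed to one concentration for 48 h. Cells fixed in 2% formaldehyde, stained with YOYO-1, and parasites per erythrocyte counted by flow cytometry. Value given as percent inhibition versus untreated control.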

Plasmodium berghei [4] = experiment: Antiplasmodial activity against Plasmodium berghei infected in Swiss Webster mouse assessed as mouse survival at 30 mg/kg, po dosed once daily for 4 consecutive days beginning 1 hr after initial infection and measured on day 8 post infection by Giemsa staining method; assay type: functional
Procedure, shortened: (§1)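 Female Swiss Webster mice (about 20 g) were infected ip with 6 × 10^6 P. berghei-infected erythrocytes from a donor mouse. They were dosed by oral gavage once daily for 4 days, starting 1 h post-infection, in PEG 300/propylene glycol/water (55/25/20 by weight). Parasitemia was read daily on Giemsa smears from day 4, and mice were euthanized above 50% parasitemia. Percent survival was tracked to 21 days.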

Plasmodium berghei [5] = experiment: Antiplasmodial activity against Plasmodium berghei infected in Swiss Webster mouse assessed as mouse survival at 30 mg/kg, po dosed once daily for 4 consecutive days beginning 1 hr after initial infection and measured on day 10 post infection by Giemsa staining method; assay type: functional
Procedure, shortened: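 Female Swiss Webster mice (about 20 g) infected ip with 6 × 10^6 P. berghei-infected erythrocytes. Oral gavage once daily for 4 days, starting 1 h after infection. Vehicle PEG300/propylene glycol/water (55/25/20 by weight). Giemsa-smear parasitemia counted daily from day 4. Mice euthanised above 50% parasitemia. Survival followed to day 21, 5 mice per dose, chloroquine 30 mg/kg as reference.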

Plasmodium berghei [6] = experiment: Antiplasmodial activity against Plasmodium berghei infected in Swiss Webster mouse assessed as mouse survival at 30 mg/kg, po dosed once daily for 4 consecutive days beginning 1 hr after initial infection and measured on day 9 post infection by Giemsa staining method; assay type: functional; procedure, shortened: as §1
Plasmodium berghei [7] = experiment: Antiplasmodial activity against Plasmodium berghei infected in Swiss Webster mouse assessed as mouse survival at 30 mg/kg, po dosed once daily for 4 consecutive days beginning 1 hr after initial infection and measured on day 12 post infection by Giemsa staining method; assay type: functional; procedure, shortened: as §1
Plasmodium berghei [8] = experiment: Antiplasmodial activity against Plasmodium berghei infected in Swiss Webster mouse assessed as mouse survival at 30 mg/kg, po dosed once daily for 4 consecutive days beginning 1 hr after initial infection and measured on day 6 post infection by Giemsa staining method; assay type: functional; procedure, shortened: as §1
Plasmodium berghei [9] = experiment: Antiplasmodial activity against Plasmodium berghei infected in Swiss Webster mouse assessed as mouse survival at 30 mg/kg, po dosed once daily for 4 consecutive days beginning 1 hr after initial infection and measured on day 11 post infection by Giemsa staining method; assay type: functional; procedure, shortened: as §1
Plasmodium berghei [10] = experiment: Antiplasmodial activity against Plasmodium berghei infected in Swiss Webster mouse assessed as mouse survival at 30 mg/kg, po dosed once daily for 4 consecutive days beginning 1 hr after initial infection and measured on day 14 post infection by Giemsa staining method; assay type: functional; procedure, shortened: as §1
Plasmodium berghei [11] = experiment: Antiplasmodial activity against Plasmodium berghei infected in Swiss Webster mouse assessed as mouse survival at 30 mg/kg, po dosed once daily for 4 consecutive days beginning 1 hr after initial infection and measured on day 4 post infection by Giemsa staining method; assay type: functional; procedure, shortened: as §1
Plasmodium berghei [12] = experiment: Antiplasmodial activity against Plasmodium berghei infected in Swiss Webster mouse assessed as mouse survival at 30 mg/kg, po dosed once daily for 4 consecutive days beginning 1 hr after initial infection and measured on day 15 post infection by Giemsa staining method; assay type: functional; procedure, shortened: as §1
Plasmodium berghei [13] = experiment: Antiplasmodial activity against Plasmodium berghei infected in Swiss Webster mouse assessed as mouse survival at 30 mg/kg, po dosed once daily for 4 consecutive days beginning 1 hr after initial infection and measured on day 16 to 19 post infection by Giemsa staining method; assay type: functional; procedure, shortened: as §1
Plasmodium berghei [14] = experiment: Antiplasmodial activity against Plasmodium berghei infected in Swiss Webster mouse assessed as mouse survival at 30 mg/kg, po dosed once daily for 4 consecutive days beginning 1 hr after initial infection and measured on day 7 post infection by Giemsa staining method; assay type: functional; procedure, shortened: as §1
Plasmodium berghei [15] = experiment: Antiplasmodial activity against Plasmodium berghei infected in Swiss Webster mouse assessed as mouse survival at 30 mg/kg, po dosed once daily for 4 consecutive days beginning 1 hr after initial infection and measured on day 18 post infection by Giemsa staining method; assay type: functional; procedure, shortened: as §1
Plasmodium berghei [16] = experiment: Antiplasmodial activity against Plasmodium berghei infected in Swiss Webster mouse assessed as mouse survival at 30 mg/kg, po dosed once daily for 4 consecutive days beginning 1 hr after initial infection and measured on day 5 post infection by Giemsa staining method; assay type: functional; procedure, shortened: as §1
Plasmodium berghei [17] = experiment: Antiplasmodial activity against Plasmodium berghei infected in Swiss Webster mouse assessed as mouse survival at 30 mg/kg, po dosed once daily for 4 consecutive days beginning 1 hr after initial infection and measured on day 13 post infection by Giemsa staining method; assay type: functional; procedure, shortened: as §1
Plasmodium berghei [18] = experiment: Antiplasmodial activity against Plasmodium berghei infected in Swiss Webster mouse assessed as mouse survival at 30 mg/kg, po dosed once daily for 4 consecutive days beginning 1 hr after initial infection and measured on day 20 post infection by Giemsa staining method; assay type: functional; procedure, shortened: as §1

Row | Structure (SMILES) | IC50 (Plasmodium falciparum [1]) [µM] | IC50 (Plasmodium falciparum [2]) [µM] | also measured
1 | O=C(OC1CCCCC1)c1cnc(Oc2ccc3c(c2)B(O)OC3)cn1 | 0.0029 | 0.0007 | IC50 (Jurkat): 52.4 µM
2 | CC(C)COC(=O)c1cnc(Oc2ccc3c(c2)B(O)OC3)cn1 | 0.0025 | 0.0005 | IC50 (Jurkat): 17.6 µM
3 | Cc1nnc(-c2cnc(Oc3ccc4c(c3)B(O)OC4)cn2)o1 | > 5 | > 10 | –
4 | CC(C)(C)COC(=O)c1cnc(Oc2ccc3c(c2)B(O)OC3)cn1 | 0.0089 | 0.0066 | –
5 | O=C(NCCO)c1cnc(Oc2ccc3c(c2)B(O)OC3)cn1 | 5.9 | > 10 | –
6 | O=C1C(O)=C([C@H]2CC[C@H](c3ccc(Cl)cc3)CC2)C(=O)c2ccccc21 [ATOVAQUONE] | 0.001 | – | –
7 | CNC(=O)c1cnc(Oc2ccc3c(c2)B(O)OC3)cn1 | 0.32 | 0.24 | –
8 | CC(C)(C)OC(=O)c1cnc(Oc2ccc3c(c2)B(O)OC3)cn1 | 0.022 | 0.019 | IC50 (Jurkat): > 100 µM
9 | CC(C)CCOC(=O)c1cnc(Oc2ccc3c(c2)B(O)OC3)cn1 | 0.002 | 0.0004 | –
10 | CC1(C)COC(c2cnc(Oc3ccc4c(c3)B(O)OC4)cn2)=N1 | 1.46 | 0.8 | –
11 | NCc1cnc(Oc2ccc3c(c2)B(O)OC3)cn1 | 0.47 | 0.11 | –
12 | CCCCOC(=O)c1cnc(Oc2ccc3c(c2)B(O)OC3)cn1 | 0.0007 | 0.0002 | IC50 (Jurkat): > 100 µM
13 | CC(C)S(=O)(=O)NC(=O)c1cnc(Oc2ccc3c(c2)B(O)OC3)cn1 | 0.13 | 0.19 | –
14 | CCOC(=O)c1ccc(Oc2ccc3c(c2)B(O)OC3)cc1 | – | – | inhibition at 5 µM (Plasmodium falciparum [3]): 0%
15 | CC(C)(N)COC(=O)c1cnc(Oc2ccc3c(c2)B(O)OC3)cn1 | 0.25 | 0.19 | –
16 | N/C(=N\O)c1cnc(Oc2ccc3c(c2)B(O)OC3)cn1 | > 5 | > 10 | –
17 | CN(C)CCNC(=O)c1cnc(Oc2ccc3c(c2)B(O)OC3)cn1 | > 5 | 6.66 | –

Row | Structure (SMILES) | IC50 (Plasmodium falciparum [1]) [µM] | IC50 (Plasmodium falciparum [2]) [µM] | also measured
18 | CCOC(=O)c1ccc(Oc2ccc3c(c2)B(O)OC3)nc1 | – | – | inhibition at 5 µM (Plasmodium falciparum [3]): 0%
19 | CN(C)C(=O)c1cnc(Oc2ccc3c(c2)B(O)OC3)cn1 | 0.96 | 0.15 | IC50 (Jurkat): > 100 µM
20 | OB1OCc2ccc(Oc3cnc(-c4nnn[nH]4)cn3)cc21 | > 5 | > 10 | –
21 | CCNC(=O)c1cnc(Oc2ccc3c(c2)B(O)OC3)cn1 | 0.87 | 0.12 | IC50 (Jurkat): 79.9 µM
22 | CN(C)Cc1cnc(Oc2ccc3c(c2)B(O)OC3)cn1 | > 5 | > 10 | –
23 | C[C@@H]1CC[C@H]2[C@@H](C)C(=O)O[C@@H]3O[C@@]4(C)CC[C@@H]1[C@]32OO4 [ARTEMISININ] | – | 0.006 | –
24 | CCOC(=O)c1cnc(Oc2ccc3c(c2)B(O)OC3)cn1 | 0.0044 | 0.0005 | IC50 (Jurkat): 16.8 µM
25 | COC(=O)c1cnc(Oc2ccc3c(c2)B(O)OC3)nc1 | – | – | inhibition at 5 µM (Plasmodium falciparum [3]): 80%
26 | CC(C)OC(=O)c1cnc(Oc2ccc3c(c2)B(O)OC3)cn1 | 0.0014 | 0.0012 | IC50 (Jurkat): > 100 µM
27 | OCc1cnc(Oc2ccc3c(c2)B(O)OC3)cn1 | 2.24 | 0.44 | –
28 | OB1OCc2ccc(Oc3cnccn3)cc21 | > 5 | 9.38 | –
29 | N#Cc1cnc(Oc2ccc3c(c2)B(O)OC3)cn1 | 3.25 | 0.47 | –
30 | COC(=O)c1ccc(Oc2ccc3c(c2)B(O)OC3)nn1 | 0.1 | 0.082 | –
31 | CCN(CC)CCCC(C)Nc1ccnc2cc(Cl)ccc12 (stereo not drawn) [CHLOROQUINE] | – | – | survival at 30 mg/kg (Plasmodium berghei [4]): 100%; survival at 30 mg/kg (Plasmodium berghei [5]): 100%; survival at 30 mg/kg (Plasmodium berghei [6]): 100%; survival at 30 mg/kg (Plasmodium berghei [7]): 100%; survival at 30 mg/kg (Plasmodium berghei [8]): 100%; survival at 30 mg/kg (Plasmodium berghei [9]): 100%; survival at 30 mg/kg (Plasmodium berghei [10]): 100%; survival at 30 mg/kg (Plasmodium berghei [11]): 100%; survival at 30 mg/kg (Plasmodium berghei [12]): 100%; survival at 30 mg/kg (Plasmodium berghei [13]): 100%; survival at 30 mg/kg (Plasmodium berghei [14]): 100%; survival at 30 mg/kg (Plasmodium berghei [15]): 100%; survival at 30 mg/kg (Plasmodium berghei [16]): 100%; survival at 30 mg/kg (Plasmodium berghei [17]): 100%; survival at 30 mg/kg (Plasmodium berghei [18]): 20%
32 | COC(=O)c1ccc(Oc2ccc3c(c2)B(O)OC3)cn1 | 0.12 | 0.023 | IC50 (Jurkat): > 100 µM
33 | O/N=C/c1cnc(Oc2ccc3c(c2)B(O)OC3)cn1 | 3 | 1.77 | –
